Hits are enriched below; roughly 2.9% of the tested compounds scored in any of these assays.
IMP-1 inh-1 = inhibitors of Pseudomonas aeruginosa IMP-1 metallo-beta-lactamase; purified IMP-1, nitrocefin hydrolysis, epi-absorbance fluorescence; actives 0.45% (n = 290,000); inhibition, % at 5.6 µM;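 active = inhibition above the mean plus 3 SD of all compounds in the same screening run, cut at about 4.5% in these data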;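 note: 0% = IMP-1 with DMSO and 100% = DMSO wells lacking enzyme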
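System: Purified IMP-1 | Read-out basis: Percent enzyme inhibition | Controls: IMP-1 with DMSO as 0%, enzyme-free DMSO as 100% | Replicates: One well per compound | Doses: 5.6 µM nominal single concentration | Detection: Epi-absorbance fluorescence, 480 nm excitation, 530 nm emission | Incubation: 25 °C, 15 min preincubation, 25 min reaction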
NLRP3 yeast inh = blocks the NALP3 inflammasome reconstituted in yeast | Yeast reconstituted NLRP3/ASC/caspase-1, beta-gal luminescence, 24 h | inhibition, % at 10 µM | actives 0.39% (n = 330,000) | AID 2825;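 active = inhibition of 50% or more; inactive = inhibition below 50%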;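 note: plate controls were induced DMSO wells for no effect and uninduced yeast grown without galactose for full effect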
NALP1 inh = blocks the NALP1 inflammasome reconstituted in yeast; S. cerevisiae NALP1/ASC/caspase-1 growth, X-gal OD620, 72 h; inhibition, % at 10 µM; actives 0.61% (n = 280,000); AID 2071; in the data active = inhibition mostly above about 24%, no sharp cut-off; inactive = mostly below about 32%
SUMO Mot1 rescue = inhibitors of SUMOylation pathway: yeast Mot1-301 growth rescue | growth rescue, % at 18.8 µM | S. cerevisiae Mot1-301 growth rescue, ATP luminescence, 38.5C; percent above DMSO median, 100 means doubled | AID 2716 | actives 1% (n = 320,000);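 active = every valid replicate shows activation above 250% relative to neutral control wells; inactive = the rest, any valid replicate at or below 250%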;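 note: OY570 slx delta 5 strain wells were the positive control but not used for scaling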
PolyA inhibitor = inhibitors of polyadenylation in S. cerevisiae | actives 0.02% (n = 300,000) | S. cerevisiae SKY197-pL101 polyadenylation reporter, beta-gal luminescence; efflux-impaired pdr1/pdr3 knockout yeast; score 100 = 6 SD above DMSO | activity score, % at 12 µM;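 active = lowest replicate activity score at least 50, where 100 means six control SD above control mean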;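 note: yeast exposed to compound for 9 h at 30 °C; higher score means more reporter readthrough which indicates perturbed polyadenylation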
VIM-2 inh = blocks Pseudomonas aeruginosa VIM-2 metallo-beta-lactamase; inhibition, % at 5.6 µM; actives 0.89% (n = 290,000); purified VIM-2, nitrocefin hydrolysis, epi-absorbance fluorescence; AID 1527;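 active = inhibition above the mean of all tested compounds plus 3 SD, cutoff set per screening run, cut at about 7.5% in these data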;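 note: red hydrolysis product quenches plate fluorescence so inhibitors raise well fluorescence; 0% = enzyme with DMSO and 100% = DMSO without enzyme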
IMP-1 inh-2 = selectivity counter-screen for VIM-2 inhibitors: IMP-1 metallo-beta-lactamase inhibitors; shares compounds with VIM-2 inh; purified IMP-1, nitrocefin hydrolysis, epi-absorbance fluorescence; inhibition, % at 5.6 µM; AID 1856; 1,300 tested, under 10 active; call rule not given here;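 note: 0% = enzyme with vehicle and 100% = vehicle without enzyme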
VIM-2 FRET ctr = VIM-2 FRET inhibition, artifact counter-screen | shares compounds with VIM-2 inh | actives 23% (n = 1,300) | inhibition, % at 5.6 µM | purified VIM-2, CCF2 FRET substrate hydrolysis;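 active = inhibition above the mean of all tested compounds plus 3 SD, cut at about 19% in these data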;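 note: 0% = VIM-2 plus DMSO and 100% = no enzyme wells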
TEM-1 counter = TEM-1 inhibition, counter-screen for VIM-2 inhibitors; shares compounds with VIM-2 inh; Purified TEM-1, nitrocefin hydrolysis, epi-absorbance fluorescence; inhibition, % at 5.6 µM; actives 3% (n = 1,300); AID 1866;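 active = inhibition above that campaign's mean inhibition plus 3 SD, cut at about 0.46% in these data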;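 note: 0% = TEM-1 with DMSO and 100% = TEM-1 with 100 µM potassium clavulanate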
Target sequence (P62593 whole entry, looked up): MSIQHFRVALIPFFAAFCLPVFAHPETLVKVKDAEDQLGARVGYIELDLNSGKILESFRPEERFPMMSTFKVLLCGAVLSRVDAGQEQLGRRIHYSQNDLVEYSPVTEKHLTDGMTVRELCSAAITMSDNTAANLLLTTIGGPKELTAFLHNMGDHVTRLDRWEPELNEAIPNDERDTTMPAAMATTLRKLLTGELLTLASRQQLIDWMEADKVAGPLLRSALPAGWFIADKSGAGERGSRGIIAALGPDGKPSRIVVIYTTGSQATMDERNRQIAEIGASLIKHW
VIM-2 inh conf = confirmation of P. aeruginosa VIM-2 metallo-beta-lactamase inhibitors | shares compounds with VIM-2 inh | inhibition, % at 5.6 µM | purified VIM-2, nitrocefin hydrolysis, epi-absorbance | actives 96% (n = 1,300);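 active = inhibition of the VIM-2 beta-lactamase enzyme above about 11% from the earlier first-round screen, limit read from the data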;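 note: 0% = VIM-2 with DMSO and 100% = buffer wells without enzyme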
The depositor's hits bear a star.

For Cc1cc(NCCCn2ccnc2)n2nc(C)c(-c3ccccc3)c2n1 the results were IMP-1 inh-1 -2.8, NLRP3 yeast inh 2.5, NALP1 inh 13.7, SUMO Mot1 rescue -6.9, PolyA inhibitor 11.0, VIM-2 inh 68.1*, IMP-1 inh-2 -3.9, VIM-2 FRET ctr -15.1, TEM-1 counter -6.8 and VIM-2 inh conf 79.3*.
S=c1[nH]nc(-c2cccs2)n1C1CCCCC1 was read as IMP-1 inh-1 -0.3, NLRP3 yeast inh -4.6, NALP1 inh -11.7, SUMO Mot1 rescue -0.5, PolyA inhibitor 0.9, VIM-2 inh 42.3*, IMP-1 inh-2 -2.3, VIM-2 FRET ctr 62.9*, TEM-1 counter -7.0 and VIM-2 inh conf 47.2*.
Screening COC(=O)c1c(NC(=O)c2ccccc2OC)sc(C(=O)N2CCOCC2)c1C returned IMP-1 inh-1 -1.9, NLRP3 yeast inh 17.0, NALP1 inh 11.5, SUMO Mot1 rescue -21.4, PolyA inhibitor 8.0, VIM-2 inh 14.2*, IMP-1 inh-2 -3.3, VIM-2 FRET ctr 2.3, TEM-1 counter -7.3 and VIM-2 inh conf 20.1*.
Screening CN(CCOc1ccccc1)C(=O)C1CCC(=O)N(CCCN2CCCC2=O)C1 (stereo unspecified) returned IMP-1 inh-1 -4.3, NLRP3 yeast inh 9.9, NALP1 inh -2.9, SUMO Mot1 rescue -10.7, PolyA inhibitor -1.3 and VIM-2 inh -2.1.
CN(C)C(=S)Nc1cccc(-c2n[nH]c(=S)o2)c1 was read as IMP-1 inh-1 -2.2, NLRP3 yeast inh 17.6, NALP1 inh -7.0, SUMO Mot1 rescue 15.1, PolyA inhibitor 14.3 and VIM-2 inh -1.7.
Screening CCC(c1n[nH]c(=S)n1-c1ccccc1)N(C)C (stereo unspecified) returned IMP-1 inh-1 -5.9, NLRP3 yeast inh 6.4, NALP1 inh 25.2, SUMO Mot1 rescue -12.9, PolyA inhibitor -2.4, VIM-2 inh 17.2*, IMP-1 inh-2 -3.0, VIM-2 FRET ctr 34.2*, TEM-1 counter -3.6 and VIM-2 inh conf 26.1*.
O=C(CN1C(=O)NC2(CCc3ccccc32)C1=O)c1c[nH]c2ccccc12 (stereo unspecified) was read as NLRP3 yeast inh 7.7, SUMO Mot1 rescue -8.8 and PolyA inhibitor 4.0.
`CCN(CC)S(=O)(=O)c1ccc(N2CCN(C)CC2)c(NC(=O)Nc2ccc(C)cc2)c1` gave IMP-1 inh-1 -0.1, NLRP3 yeast inh 7.0, NALP1 inh 33.9, SUMO Mot1 rescue -0.2, PolyA inhibitor 6.6 and VIM-2 inh 0.6.
`COc1ccc(/C=C2/Sc3ccc(C(=O)NCCCN4CCOCC4)cc3NC2=O)cc1OC` gave IMP-1 inh-1 -4.0, NLRP3 yeast inh 7.2, NALP1 inh 3.6, SUMO Mot1 rescue -14.8, PolyA inhibitor -17.6, VIM-2 inh 21.5*, IMP-1 inh-2 -3.7, VIM-2 FRET ctr 19.0*, TEM-1 counter -13.0 and VIM-2 inh conf 25.0*.
`Cc1ccc(-c2nn3cnnc3c3ccccc23)cc1C` gave IMP-1 inh-1 -1.2, NLRP3 yeast inh 4.3, NALP1 inh 10.9, SUMO Mot1 rescue 1.2, PolyA inhibitor -6.3, VIM-2 inh 23.5*, IMP-1 inh-2 0.2, VIM-2 FRET ctr 5.5, TEM-1 counter 1.6* and VIM-2 inh conf 39.0*.
For COc1ccc(C2=Nn3c(nnc3-c3ccco3)SC2)cc1OC the results were IMP-1 inh-1 2.6, NLRP3 yeast inh 19.0, NALP1 inh 17.6, SUMO Mot1 rescue -3.0, PolyA inhibitor 0.5, VIM-2 inh 22.6*, IMP-1 inh-2 -3.2, VIM-2 FRET ctr -5.5, TEM-1 counter -6.9 and VIM-2 inh conf 30.9*.
O=S(=O)(NC1C2CC3CC(C2)CC1C3)c1ccccc1 (stereo unspecified) was read as NLRP3 yeast inh 39.1 and SUMO Mot1 rescue 23.4.
For COc1ccc(/C=C/C(=O)OCC(=O)c2c(N)n(C)c(=O)n(C)c2=O)cc1 the results were IMP-1 inh-1 -2.2, NLRP3 yeast inh 17.2, NALP1 inh 44.5, SUMO Mot1 rescue -9.8, PolyA inhibitor 10.8 and VIM-2 inh -2.4.
COCCN(C(=O)CCC(=O)Nc1cc(C)on1)C(C(=O)NC(C)(C)C)c1cccc(OC)c1OC (stereo unspecified) was read as IMP-1 inh-1 -2.6, NLRP3 yeast inh 10.8, NALP1 inh -8.0, SUMO Mot1 rescue -28.3, PolyA inhibitor 11.6 and VIM-2 inh -3.4.
CCC[C@@H](CNC)NC[C@H](Cc1ccccc1)NCCCCc1ccccc1 was read as IMP-1 inh-1 -1.7, NLRP3 yeast inh 24.0, NALP1 inh 12.7, SUMO Mot1 rescue -2.3, PolyA inhibitor -15.3, VIM-2 inh 55.6*, IMP-1 inh-2 -3.3, VIM-2 FRET ctr 0.6, TEM-1 counter -6.7 and VIM-2 inh conf 65.8*.
Screening S=c1[nH]nc(-c2ccco2)n1Cc1ccccc1 returned IMP-1 inh-1 0.5, NLRP3 yeast inh -3.9, NALP1 inh -6.9, SUMO Mot1 rescue 2.7, VIM-2 inh 26.4*, IMP-1 inh-2 -3.2, VIM-2 FRET ctr 58.5*, TEM-1 counter -7.8 and VIM-2 inh conf 40.4*.
Cn1c(N)c(C(=O)COC(=O)c2cc(C3CC3)nc3ccccc23)c(=O)n(C)c1=O was read as IMP-1 inh-1 -3.0, NLRP3 yeast inh 6.4, NALP1 inh 11.9, SUMO Mot1 rescue -23.6, PolyA inhibitor -11.0, VIM-2 inh 13.2*, IMP-1 inh-2 -2.3, VIM-2 FRET ctr 9.4, TEM-1 counter -6.5 and VIM-2 inh conf 63.0*.
`Cc1nn(C)c(C)c1CN(Cc1nc(CCC(C)C)no1)C(C)C` gave IMP-1 inh-1 -2.6, NLRP3 yeast inh 12.4, NALP1 inh 10.1, SUMO Mot1 rescue 4.9, PolyA inhibitor -7.4 and VIM-2 inh -3.5.
`O=C(CN1CCN(c2ccccc2)CC1)NC(=O)NCc1ccccc1` gave NLRP3 yeast inh 22.3 and SUMO Mot1 rescue -8.5.
CCOc1ccc(C(=O)Nc2cc(-c3nc4ccccc4[nH]3)ccc2C)cc1[N+](=O)[O-] was read as IMP-1 inh-1 -1.8, NLRP3 yeast inh 22.1, NALP1 inh 4.4, SUMO Mot1 rescue -0.3, PolyA inhibitor 15.9 and VIM-2 inh -6.5.

Bioassay records: PubChem BioAssay, several laboratories
